The source of these data is ChEMBL document CHEMBL4038314, “Synthetic Modification within the "RPRL" Region of Apelin Peptides: Impact on Cardiovascular Activity and Stability to Neprilysin and Plasma Degradation” (J Med Chem, 2017).

Data set [1] deals with T1, Neprilysin (Homo sapiens, UniProt P08473). The experiment in a line: Inhibition of recombinant human NEP using pyr-1-apelin-13 as substrate assessed as peptide degradation at 1 mM preincubated for 10 mins followed by substrate addition measured after 72 hrs by LC-MS analysis. The settings on record: 1000 µM. Put shortly:
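Recombinant human NEP, 3.1 nM in Tris/NaCl/10 μM ZnCl2 buffer, pH 7.5, preincubated 10 min at 37 °C with 5 μL of 1 mM analogue stock (equimolar to substrate) plus dansyl-YVG standard. Then 5 μL of 1 mM pyr-1-apelin-13 added. Aliquots taken at 0, 1, 4, 24 and 72 h and analysed by LC−MS; duplicate per time point.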

For data set [2], the target named is T1, Neprilysin. The experiment in a line: Drug metabolism assessed as recombinant human NEP-medited peptide proteolysis at 1 mM up to 72 hrs by LC-MS analysis. The data set is classed as ADME. The note with it: 1000 µM. Put shortly: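 Recombinant human NEP, 3.1 nM final in 100 mM Tris, 100 mM NaCl, 10 μM ZnCl2, pH 7.5, preincubated 10 min at 37 °C. Then 5 μL of 1 mM peptide stock and dansyl-YVG internal standard added; incubated at 37 °C for up to 72 h. Extracted-ion LC−MS ratio of parent to standard compared with 0 h and converted to percent cleaved.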

The test system of data set [3] is Mus musculus. Briefly: Cardiovascular activity in anesthetized mouse assessed as decrease in blood pressure at 1.4 uM/kg, iv relative to control. The data set is classed as functional, organism-based. In outline:
(§1)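 Mice under 1.5% isoflurane, body temperature held at 36 °C on a heating pad. Aorta cannulated via the right carotid artery with a 1.2F PV loop catheter to record arterial pressure and heart rate continuously. Peptide given systemically through the right internal jugular vein.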

In data set [4] the test system is Mus musculus. Briefly: Cardiovascular activity in anesthetized mouse assessed as increase in heart rate at 1.4 uM/kg, iv relative to control. The format is functional, organism-based. In outline: as §1
For data set [5], the target named is T1, Neprilysin. The experiment in a line: Drug degradation in human plasma assessed as NEP-mediated degradation by measuring amount of apelin remaining after 60 mins by RP-HPLC analysis. The settings on record: 1 h. The data set is classed as ADME. In outline: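 Human plasma (20 μL) prewarmed to 37 °C, then 5 μL of 400 μM peptide added and incubated for set times; done in triplicate. Quenched with 10% aqueous TFA, dansyl-YVG internal standard added, and peptides recovered on a C18 spin column with 40% acetonitrile/0.1% TFA. Analysed by C18 RP-HPLC; peptide/standard peak-area ratio compared with the 0 min ratio.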

For data set [6], the system named is Heart. The experiment in a line: Cardioprotective activity against Langendorff isolated mouse heart ischemia-reperfusion model assessed as improvement in LVDP at 1 uM administered for 10 mins during start of 40 mins reperfusion period post 30 mins ischemic induction. The data set is classed as functional, tissue-based. In outline: (§2)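 Mouse hearts (heparinized, isoflurane 1.5−2%) excised and Langendorff-perfused at constant 80 mmHg with modified Krebs−Henseleit buffer, 37 °C, 95% O2/5% CO2, pH 7.4. After 10 min baseline, 30 min global ischemia, then 40 min reperfusion. Peptide at 1 μM given for the first 10 min of reperfusion, with saline sham and native apelin-17 as controls. Left ventricular function recorded continuously.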

Data set [7] has as its system Heart. The experiment in a line: Cardioprotective activity against Langendorff isolated mouse heart ischemia-reperfusion model assessed as minimum derivative change in diastolic pressure over time at 1 uM administered for 10 mins during start of 40 mins reperfusion period post 30 mins ischemic induction. The format is functional, tissue-based. Put shortly:
as §2

In data set [8] the test system is Heart. The experiment in a line: Cardioprotective activity against Langendorff isolated mouse heart ischemia-reperfusion model assessed as maximum derivative change in systolic pressure over time at 1 uM administered for 10 mins during start of 40 mins reperfusion period post 30 mins ischemic induction. The data set is classed as functional, tissue-based. Put shortly:
as §2

Data set [9] concerns Heart. The experiment in a line: Cardioprotective activity against Langendorff isolated mouse heart ischemia-reperfusion model assessed as improvement in RPP at 1 uM administered for 10 mins during start of 40 mins reperfusion period post 30 mins ischemic induction. The format is functional, tissue-based. Put shortly:
as §2

For data set [10], the system named is Mus musculus. Briefly: Cardiotoxicity in anesthetized mouse assessed as induction of tachycardia at 1.4 uM/kg, iv relative to control. The data set is classed as toxicity, organism-based. The settings on record: in vivo, 1.4 µmol/kg. In outline: as §1

The structures appear in SMILES notation. Active and inactive are the calls of the source. No cut-off for these calls is given here. Starred links: 1 amine or outer side, 2 acyl side, 3 side chain; linkers in the order of their positions; H or OH if unused. Non-standard residues stand in square brackets, D forms with d. Residues, ends and D or L forms follow the SMILES beside them. Phe(4-Br) = N[C@@H](Cc1ccc(Br)cc1)C(=O)O; X1 = N=C(N)NCCCN(N[*:1])C(=O)[*:2]; pGlu = O=C1CC[C@@H](C(=O)O)N1; Nle = CCCC[C@H](N)C(=O)O; Aib = CC(C)(N)C(=O)O

T1 sequence (P08473 whole entry): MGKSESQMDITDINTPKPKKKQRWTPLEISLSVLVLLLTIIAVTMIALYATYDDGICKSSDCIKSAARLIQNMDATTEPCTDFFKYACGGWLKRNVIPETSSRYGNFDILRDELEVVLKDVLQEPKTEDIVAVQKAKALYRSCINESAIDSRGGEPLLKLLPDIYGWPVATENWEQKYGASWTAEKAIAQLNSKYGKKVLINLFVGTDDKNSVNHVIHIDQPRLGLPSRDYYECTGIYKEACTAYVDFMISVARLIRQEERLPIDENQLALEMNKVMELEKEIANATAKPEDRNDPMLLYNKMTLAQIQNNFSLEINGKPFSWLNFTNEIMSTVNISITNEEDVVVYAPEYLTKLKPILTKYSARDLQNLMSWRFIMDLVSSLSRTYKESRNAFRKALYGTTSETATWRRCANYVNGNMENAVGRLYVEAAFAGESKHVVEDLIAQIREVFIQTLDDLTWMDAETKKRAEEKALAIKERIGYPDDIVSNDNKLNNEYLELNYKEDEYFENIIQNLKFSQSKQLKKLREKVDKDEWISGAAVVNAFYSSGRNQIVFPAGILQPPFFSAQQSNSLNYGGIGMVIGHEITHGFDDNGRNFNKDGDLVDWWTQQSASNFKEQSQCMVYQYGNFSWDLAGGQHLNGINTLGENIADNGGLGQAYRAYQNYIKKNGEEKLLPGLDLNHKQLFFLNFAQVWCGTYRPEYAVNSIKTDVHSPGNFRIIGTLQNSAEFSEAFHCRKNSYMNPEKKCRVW

Regarding `CCCC[C@H](NC(=O)[C@@H]1CCCN1C(=O)CNC(=O)[C@H](CCCCN)NC(=O)[C@H](Cc1c[nH]cn1)NC(=O)[C@H](CO)NC(=O)[C@H](CC(C)C)N(C)C(=O)[C@H](CCCNC(=N)N)NC(=O)[C@@H]1CCCN1C(=O)[C@H](CCCNC(=N)N)NC(=O)[C@@H]1CCC(=O)N1)C(=O)NC(C)(C)C(=O)N[C@@H](Cc1ccc(Br)cc1)C(=O)O`, at Neprilysin [1], the “inhibition (INH)” value is listed as “Not Active”. For the same compound, the Drug metabolism result on Neprilysin [2] is “Metabolite_Notdetected”. In the data set with Mus musculus [3], the outcome was inactive. Also, the outcome with Mus musculus [4] was Active. The Drug degradation on Neprilysin [5] was 59%.
For the compound `CCCC[C@H](NC(=O)[C@@H]1CCCN1C(=O)CNC(=O)[C@H](CCCCN)NC(=O)[C@H](Cc1c[nH]cn1)NC(=O)[C@H](CO)NC(=O)[C@H](CC(C)C)NC(=O)[C@H](CCCNC(=N)N)NC(=O)[C@@H]1CCCN1C(=O)[C@H](CCCNC(=N)N)NC(=O)[C@@H]1CCC(=O)N1)C(=O)NC(C)(C)C(=O)N[C@@H](Cc1ccc(Br)cc1)C(=O)O`, at Neprilysin [2], the Drug metabolism entry is listed as “Metabolite_Detected”. For the same compound, the result in the data set with Mus musculus [3] and with Mus musculus [4] was inactive. For the same compound, the Drug degradation at Neprilysin [5] was found to be 65%.
Consider `CCCC[C@H](NC(=O)[C@@H]1CCCN1C(=O)CNC(=O)[C@H](CCCCN)NC(=O)[C@H](Cc1c[nH]cn1)NC(=O)[C@H](CO)NC(=O)[C@](C)(CC(C)C)NC(=O)[C@H](CCCNC(=N)N)NC(=O)[C@@H]1CCCN1C(=O)[C@H](CCCNC(=N)N)NC(=O)[C@@H]1CCC(=O)N1)C(=O)NC(C)(C)C(=O)N[C@@H](Cc1ccc(Br)cc1)C(=O)O`, for which the “inhibition (INH)” value at Neprilysin [1] is listed as “Not Active”. Besides, the Drug metabolism entry at Neprilysin [2] was “Metabolite_Notdetected”. The outcome in the data set with Mus musculus [4] was Active. Also, the Drug degradation on Neprilysin [5] is 38%.
Take `CCCC[C@H](NC(=O)[C@@H]1CCCN1C(=O)CNC(=O)[C@H](CCCCN)NC(=O)[C@H](Cc1c[nH]cn1)NC(=O)[C@H](CO)NC(=O)[C@H](CC(C)C)NC(=O)N(CCCNC(=N)N)NC(=O)[C@@H]1CCCN1C(=O)[C@H](CCCNC(=N)N)NC(=O)[C@H](CCC(N)=O)NC(=O)[C@H](CCCNC(=N)N)NC(=O)[C@H](CCCNC(=N)N)NC(=O)[C@H](Cc1ccccc1)NC(=O)[C@@H](N)CCCCN)C(=O)NC(C)(C)C(=O)N[C@@H](Cc1ccc(Br)cc1)C(=O)O` (H-KFRRQRP[X1]LSHKGP[Nle][Aib][Phe(4-Br)]-OH): the “inhibition (INH)” value at Neprilysin [1] is “Not Active”. In addition, the result in the data set on Heart [6], with Heart [7], in the data set on Heart [8], with Mus musculus [3] and with Heart [9] was Active. Further, at Neprilysin [2], the Drug metabolism entry is recorded as “Metabolite_Notdetected”. Further, in the data set on Mus musculus [10], the Activity entry is reported as “Toxic”. Also, the Drug degradation at Neprilysin [5] was 94%.
With `CCCC[C@H](NC(=O)[C@@H]1CCCN1C(=O)CNC(=O)[C@H](CCCCN)NC(=O)[C@H](Cc1c[nH]cn1)NC(=O)[C@H](CO)NC(=O)[C@H](CC(C)C)NC(=O)N(CCCNC(=N)N)NC(=O)[C@@H]1CCCN1C(=O)[C@H](CCCNC(=N)N)NC(=O)[C@@H]1CCC(=O)N1)C(=O)NC(C)(C)C(=O)N[C@@H](Cc1ccc(Br)cc1)C(=O)O` ([pGlu]RP[X1]LSHKGP[Nle][Aib][Phe(4-Br)]-OH), on Neprilysin [1], the “inhibition (INH)” value is listed as “Not Active”. Also, on Neprilysin [2], the Drug metabolism result is recorded as “Metabolite_Notdetected”. Further, the result with Mus musculus [4] was Active. At Neprilysin [5], the Drug degradation is 57%.
